The source of these data is ChEMBL document CHEMBL4513216, “Probing the Open Global Health Chemical Diversity Library for Multistage-Active Starting Points for Next-Generation Antimalarials” (ACS Infect Dis, 2020).

The data set is described as follows: Toxicity liver stage against HepG2, at 10uM. Particulars: human, HepG2-A16-CD81EGFP cells; read-out: INHIBITION
Type of data set: cell-based. On the set-up: test concentration 10 uM, cell line HepG2-A16-CD81EGFP. Summed up:
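Uninfected HepG2-A16-CD81EGFP cells, 3 × 10^3 per well, 1536-well, plated on prespotted compound at 10 μM final, parasite-free screening media added to match infected plates; puromycin 10 μM positive, DMSO 0.5% negative; run in parallel with 48 h PbLuc assay at 37 °C, 5% CO2; viability by CellTiter-Glo luminescence, normalized to controls.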
For `NC(=O)C(Cc1ccccc1)NS(=O)(=O)Cc1ccccc1Cl` (configuration not stated), the cytotoxicity at 10 µM was found to be 7.56%.
Regarding `CC(C)CN1CCOC[C@H](Oc2ccc(S(C)(=O)=O)cc2)C1`, the cytotoxicity at 10 µM is -1.67%.
For `CCC1CN(CC(=O)NCCN2CCCCC2)c2ccccc2S1` (configuration not stated) the value was -10%; for `COc1ccc2nnc(CCC(=O)NCc3cccn3C)n2n1`, -10.1%; for `O=c1c(S(=O)(=O)N2CCCCC2)cccn1Cc1ccccc1Cl`, 10.6%.
The result for `O=C(NCC(O)(c1ccco1)C1CC1)c1ccccc1F` (configuration not stated) reads -1.16%; that for `COc1ccccc1OCC(=O)NCC(C)(O)c1ccccc1` (configuration not stated), -5.37%; that for `O=C(NCCN1CCC(c2cccs2)CC1)Nc1cccs1`, -20.6%.
For `CC(C)c1cc2c(s1)NC(c1ccccc1)NC2=O` (configuration not stated) the value was 8.82%; for `CCS(=O)(=O)N1CCC(c2nn(CCN(C)C)c3ncccc23)C1` (configuration not stated), -4.88%.
For `CCC1CNCc2cc3c(OC)ccc(OC)c3nc2O1` (configuration not stated), the cytotoxicity at 10 µM was -4.22%.
Consider `O=C1CN([C@@H]2CC[C@@H](NS(=O)(=O)c3ccc(F)cc3)[C@H]2O)CCN1`, for which the cytotoxicity at 10 µM is -2.11%.
The result for `Cc1cc(N2CCC(O)CC2)nc(C2CCCN2C)n1` (configuration not stated) reads -1.89%; that for `Cc1noc(C)c1C(=O)N1CCC2(CCc3ccccc3C(=O)N2)C1` (configuration not stated), 1.75%; that for `Cc1cc(N2CCCC2c2nc(C)cc(CCC(=O)O)n2)ncn1` (configuration not stated), -17.1%.
Consider `COCC(=O)N1CCC(c2cc(C(F)(F)F)c3c(C)noc3n2)CC1`, for which the cytotoxicity at 10 µM is -28%.
The result for `O=C(N[C@@H]1CC[C@@H](n2ccnc2)[C@@H]1O)c1cc2c(s1)CCC2` reads -12.7%; that for `Cc1ccc(O)c(CNc2cccc(OCCF)c2)n1`, -3.09%.
The result for `Cc1ccc(CN(CCN(C)C)C(=O)Cc2cn3ccccc3n2)o1` reads -5.1%; that for `COc1ccccc1CC(C)CC(=O)NS(=O)(=O)C(C)C` (configuration not stated), 4.56%; that for `N#Cc1cc(F)ccc1CN1CCCCC1Cn1cncn1` (configuration not stated), 5.41%.
The result for `CNC(=O)c1coc(-c2csc(C)n2)c1` reads 6.96%; that for `CCS(=O)(=O)NCCN1CCc2ccc(F)cc2C1C` (configuration not stated), 6.88%.
Turning to `CC(Nc1ccn(CCS(C)(=O)=O)n1)c1ccc(C#N)cc1` (configuration not stated), the cytotoxicity at 10 µM worked out at 8.64%.
For `CCC(C)(C)NC(=O)c1ccc(NC(=O)NCc2cc(C)no2)cc1` the value was 0.696%; for `COc1ccnc(N2CCN(Cc3ncc(C(C)(C)C)o3)CC2)n1`, -7.2%; for `CN(CC(=O)NS(=O)(=O)c1ccsc1)Cc1ccccc1`, -5.1%.
The result for `COc1cc(C(=O)NC(C)c2cccs2)cc2c1OCCO2` (configuration not stated) reads -18.2%; that for `COC(CNC(=O)c1ccc(NC(C)=O)cc1)c1cccc(Cl)c1` (configuration not stated), 7.72%.
In the case of `CN(Cc1cnn(C)c1)C(=O)CCc1ccc2c(c1)OCO2`, the cytotoxicity at 10 µM is -2.59%.
The result for `N#Cc1ccc(N2CCCN(CCCn3cncn3)CC2)cc1` reads -8.9%.
`O=C(Nc1nc(-c2ccccc2)ns1)N1CC[C@H](O)C1`: the cytotoxicity at 10 µM turned out to be 10.5%.
The result for `N#Cc1cc(NC(=O)c2cc[nH]n2)ccc1N1CCC(O)CC1` reads -0.758%; that for `O=C1NCCCCC1Sc1n[nH]c(=O)n1C1CC1` (configuration not stated), 5.24%.
Regarding `Cc1cc(C)n(C2CN(Cc3noc(C4CC4)n3)C2)n1`, the cytotoxicity at 10 µM worked out at 0.738%.
The result for `NC(=O)C1CCN(Cn2nc(-c3ccc(F)cc3)oc2=O)C1` (configuration not stated) reads 14.6%.
The result for `CC(=O)N(C)C1CCN(C(=O)c2cccc3c2ccn3C)CC1` reads 1.56%; that for `FC(F)c1nnc2ccc(N3CCC4(CCOC4)C3)nn12` (configuration not stated), 9.2%.
Consider `O=C(Nc1cn[nH]c1)N(CCCO)C1CCc2ccccc21` (configuration not stated), for which the cytotoxicity at 10 µM is -1.74%.
For `COC(=O)NCCCC(=O)NC1(c2cccc(Cl)c2)CC1` the value was -2.56%.
For `CCN1CCOC(CNc2nccc(C(F)(F)F)n2)C1` (configuration not stated) the value was 5.31%; for `Cn1cc(CCCNC(=O)NCC(O)c2ccsc2)cn1` (configuration not stated), -5.4%; for `CCCn1nc2c(cc1=O)CN(CC(=O)N(C)c1nccs1)CC2`, 1.25%.
Consider `O=C(c1cc(Cl)c[nH]1)N1CCN(CCc2ccccn2)CC1`, for which the cytotoxicity at 10 µM was determined as 19.2%.
For `Cc1cc(C)n(CC2CCCN2C(=O)c2ccc3c(c2)nnn3C)n1` (configuration not stated) the value was -17.3%; for `O=C(NCC1Cn2nnc(-c3cccc(F)c3)c2CO1)c1ccc[nH]1` (configuration not stated), 1.46%.
For the molecule `O=C(NC1CCCC1)N1CCC2(CC1)CC(Oc1cccnc1)CO2` (configuration not stated), the cytotoxicity at 10 µM is -5.6%.
Consider `CC1(C)CNC(=O)c2nc(-c3nnn[nH]3)[nH]c2C1`, for which the cytotoxicity at 10 µM was -5.69%.
In the case of `Cc1ccccc1C(CC(=O)NCc1nnc(N)s1)c1ccccc1` (configuration not stated), the cytotoxicity at 10 µM was 13.6%.
For `O=C1OCCN1Cc1cccc(C(F)(F)F)c1F` the value was -0.524%.
As for `Nc1nc(CCCNC(=O)C2CCCN(Cc3ccco3)C2)cs1` (configuration not stated), the cytotoxicity at 10 µM is -0.745%.
For `COc1cc(C)cc(OC)c1C(C(=O)O)N(C)Cc1c(C)nn(C)c1C` (configuration not stated) the value was 7.34%; for `Cc1cc(C)n(C2CN(C(=O)c3cn4ccsc4n3)C2)n1`, 4.99%; for `CC(C)[C@@H]1CN(Cc2ccccn2)C[C@H]1NS(=O)(=O)N(C)C`, -0.869%.
The result for `CCOCCn1nc(C)cc1C(=O)N1CCC2(CC1)[C@H](O)C[C@@H]2OCC` reads 4.35%; that for `CCc1ncc2c(n1)CN(c1nc(C)ccc1C(=O)O)C2`, 8.25%; that for `Cc1nc2c(c(N3CCC4(CCCNC4=O)C3)n1)CCC2` (configuration not stated), -12.8%.
The result for `O=C(Cn1cccn1)NCC1CCN(Cc2cc3ccccc3[nH]2)C1` (configuration not stated) reads 7.11%; that for `CCc1nccn1CCC(=O)N1CCOC(c2ccc(F)cc2)C1` (configuration not stated), -12.5%; that for `CCc1noc(C)c1C(=O)N1CCC2(CCCN(CC(C)(C)C)C2=O)C1` (configuration not stated), 3.75%.
Consider `CC(=O)c1ccc(C(=O)N(C)Cc2nc(-c3ccccn3)no2)s1`, for which the cytotoxicity at 10 µM came to 2.45%.
Turning to `CN(Cc1cc2n(n1)CCCNC2)Cc1n[nH]c2c1CCC2`, the cytotoxicity at 10 µM turned out to be 3.04%.
For `c1ccc(-c2ncc(CN3CCC4(CCNCC4)C3)cn2)cc1` the value was -5.71%.
The result for `CN(C)C(C(=O)NCC1(Cn2cccn2)CC1)c1ccc(F)cc1` (configuration not stated) reads 3.65%.
Consider `CN1CCN(C)C2(CCN(Cc3ccc(C4CCCCO4)o3)CC2)C1` (configuration not stated), for which the cytotoxicity at 10 µM is 0.0773%.
The result for `CC(NC(=O)CCCc1ccc(Cl)cc1)c1nnn[nH]1` (configuration not stated) reads 0.292%; that for `CNC(=O)[C@@H]1C[C@@H](N)CN1C(=O)CCSCc1ccc(F)cc1`, -17.6%.
For `CS(=O)(=O)c1ccc(-c2cc(O)cc(CCC3CCCCN3)c2)cc1` (configuration not stated) the value was 0.292%.
For `CCc1cc(CN(C)C(=O)CN2CC(c3ccccc3)CC2=O)on1` (configuration not stated) the value was -4.81%.
In the case of `CCc1nc2c(N3CCC4(CC3)CNC(=O)C4)ncnc2o1`, the cytotoxicity at 10 µM is -2%.
The result for `O=C(C1CCCCO1)N1CCc2ncnc(NCc3ccon3)c2CC1` (configuration not stated) reads 13.1%; that for `CCNC(=O)[C@@H]1C[C@@H](N)CN1C(=O)C1(c2ccc(OC)cc2)CCCC1`, 3.95%.
Consider `CC(CCn1cccn1)NCc1n[nH]c2c1CCCCC2` (configuration not stated), for which the cytotoxicity at 10 µM was -3.98%.
For `O=C1CCCN1CCCC(=O)N1CCC2(CC1)[C@H](O)C[C@@H]2O` the value was -2.38%.
As for `O=C(CCCc1cn[nH]c1)N1CCOCC(O)C1` (configuration not stated), the cytotoxicity at 10 µM was -23%.
For `Cc1nn(C)c(C)c1C1CCCN1C(=O)c1ccc(C(N)=O)cn1` (configuration not stated) the value was -4.34%.
The result for `CCC(C)C(=O)NS(=O)(=O)c1ccc(C#N)cc1C(F)(F)F` (configuration not stated) reads -5.25%; that for `CC(C)Cc1nc(CN2CCCC2Cn2cncn2)no1` (configuration not stated), -8.66%.
For `CCc1nc(C2CCCN2CCCSC)no1` (configuration not stated) the value was -6.57%; for `CC(C)c1cc(NC(=O)CN2CCC(C(N)=O)CC2)on1`, -6.37%.
Turning to `Cc1cnn(CC2CN(Cc3csc(C(C)C)n3)CCO2)c1` (configuration not stated), the cytotoxicity at 10 µM turned out to be 5.58%.
For `CN(C)c1cc(CNC(=O)c2ccc(O)nc2)ccn1` the value was -16%; for `CCc1nc(CN2CCN(C(=O)c3cnccn3)CC2)cs1`, -8.92%.
As for `COc1cccc(Nc2nc(C3CCNCC3)c3ccccn23)c1`, the cytotoxicity at 10 µM is -2.67%.
With `OC1CCN(c2cncc(CCC3CCCN3)n2)CC1` (configuration not stated), the cytotoxicity at 10 µM was -0.24%.
For `CC(C)N1CCCC1c1cc(CO)[nH]n1` (configuration not stated) the value was 6%; for `Cc1ccc(CN(CCCn2ccnc2)Cc2[nH]cnc2C)s1`, -22.8%.
As to `Cn1cc(C(=O)NCc2cn3c(n2)CN(CC2CCOCC2)CC3)cn1`, the cytotoxicity at 10 µM was -12.9%.
The result for `CN(C)c1ncc(C2Nc3ccccc3C3=NCCCN32)cn1` (configuration not stated) reads -23.2%; that for `O=S(=O)(c1ccccc1)N1C[C@@H]2COC[C@]2(CN2CCOCC2)C1`, 2.32%.
As to `CN(C)C(=O)c1cnc2n1CCN(Cc1ccccc1)C2`, the cytotoxicity at 10 µM was found to be 7.05%.
For `c1cc(CN2C[C@H](OCC3CCOCC3)[C@H]3COC[C@H]32)cs1` the value was 9.86%; for `CCCN1CCCn2c(nc(CNC(=O)c3cnoc3C)cc2=O)C1`, 2.32%; for `CSc1ncc(CN2C[C@@H]3CC[C@H]2CN(C2CCOCC2)C3)cn1`, -0.943%.
Turning to `CNC(=O)[C@H]1C[C@H]2CN(Cc3ccc(C)cc3)C[C@@H]1O2`, the cytotoxicity at 10 µM was found to be 1.82%.
The result for `COc1ccc(OC)c(C(=O)N2C[C@@H]3CC[C@H]2CN(C)C3)c1` reads 4.61%.
For `O=C(CSc1ccncc1)N1C[C@@H]2CC[C@H]1CN(Cc1cccnc1)C2` the value was 4.66%.
